One assay concerns dsDNA. Kind of assay: Binding affinity to double stranded DNA (unknown origin) assessed as change in melting temperature at 20 uM by fluorescence assay. The assay is classed as nucleic-acid assay.
In assay [1] the test system is Quadruplex DNA. Kind of assay: Binding affinity to 5'-Dabcyl/3'-FM labeled c-myc G-quadruplex DNA (unknown origin) assessed as change in melting temperature at 20 uM by fluorescence assay. The class given is nucleic-acid assay. The essentials: (§1)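 Fluorescence melting of end-labelled oligonucleotides matching the c-myc and c-Kit G4 sequences used in the virtual screen. Melting profiles were recorded with and without increasing ligand concentrations.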

In assay [2] the test system is Quadruplex DNA. Kind of assay: Binding affinity to 5'-Dabcyl/3'-FM labeled c-Kit G-quadruplex DNA (unknown origin) assessed as change in melting temperature at 20 uM by fluorescence assay. The assay is classed as nucleic-acid assay. The method in brief: as §1
The species entered for the next assay is Homo sapiens. Kind of assay: (§2) Cytotoxicity against human HMC-1.2 cells assessed as reduction in cell viability after 72 hrs by Alamar blue assay. The class given is functional, cell-based. The method in brief:
(§3)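 Cells were exposed to the compound for 72 h, and viability was read by Alamar Blue. IC50 values were taken from dose-response curves, with linear regression coefficients (R2) reported.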
Background: The colour change of resazurin is a common sign of viable cells or microbes.

Assay [3] is described as follows: as §2. The class given is functional, cell-based. The method in brief: as §3
For assay [4], the system named is Quadruplex DNA. Kind of assay: Stabilization of c-myc G-quadruplex DNA (unknown origin) by circular dichroism method. The assay is classed as nucleic-acid assay. (In general: Circular dichroism is the unequal absorption of left and right circularly polarised light.)
Assay [5] deals with Quadruplex DNA. Kind of assay: Stabilization of c-Kit G-quadruplex DNA (unknown origin) by circular dichroism method. The class given is nucleic-acid assay.
Another assay concerns HGC-27. Kind of assay: Cytotoxicity against human HGC27 cells assessed as reduction in cell viability after 72 hrs by Alamar blue assay. The assay is classed as functional, cell-based. The note with it: for IC50: HGC-27, 72 h. The essentials: as §3
Assay [6] relates to Quadruplex DNA. Kind of assay: Stabilization of 5'-biotinylated c-Kit G-quadruplex DNA (unknown origin) by surface plasmon resonance assay. The class given is nucleic-acid assay. For orientation: Surface plasmon resonance follows binding to a sensor surface in real time, without labels.

Structures are written as SMILES. Calls of active or inactive are those of the source. No cut-off for these calls is given here.

For `CC(C)CC(N)C(=O)NC1CCN(C(=O)Cn2ccc3ccncc32)CC1` (stereo not drawn), the result in the assay on dsDNA was inactive. The ΔTm in the assay on Quadruplex DNA [1] is 0.1 °C; with Quadruplex DNA [2], 0.3 °C.
In the case of `Cc1ccc(COc2ccc(CNCC3CCNCC3)cc2)cc1`, the Activity result in the assay filed under Homo sapiens, in the assay on HGC-27 and in the assay on Quadruplex DNA [6] was “Dose-dependent effect” in each case. In addition, the IC50 in assay [3] came to 4000 nM; in the assay with HGC-27, 4220 nM. Also, the result in the assay with Quadruplex DNA [4] and in the assay on Quadruplex DNA [5] was Active. For the same molecule, in the assay on dsDNA, the outcome was inactive. In addition, the results for the ΔTm in the assay on Quadruplex DNA [1] and in the assay with Quadruplex DNA [2] were 1.3 °C and 2.3 °C, respectively.
`Cc1cc(-c2ccc(CNCC3CCNCC3)o2)ccc1Br`: the Activity entry in the assay filed under Homo sapiens and in the assay on HGC-27 was “Dose-dependent effect” in each case. Also, the IC50 worked out at 2560 nM in assay [3] and 2550 nM in the assay with HGC-27. The result in the assay on Quadruplex DNA [4] and with Quadruplex DNA [5] was Active. The ΔTm with dsDNA was 1.5 °C; with Quadruplex DNA [1], 2 °C; in the assay with Quadruplex DNA [2], 3 °C.
`CCOc1cc(CNCC2CCNCC2)ccc1OCc1ccc(Cl)cc1`: the Activity entry in the assay listed under Homo sapiens, with HGC-27 and with Quadruplex DNA [6] was “Dose-dependent effect” each time. Besides, the IC50 in assay [3] was 2560 nM; with HGC-27, 2370 nM. Also, the outcome in the assay on Quadruplex DNA [4] was Active. The result in the assay on dsDNA was inactive. This molecule also came in with a Kd at Quadruplex DNA [5] of 18000 nM. Moreover, the ΔTm with Quadruplex DNA [1] stood at 5.4 °C; in the assay on Quadruplex DNA [2] it was 3.2 °C.
For the molecule `CCn1cc(C(NC(=O)CCCN)c2ccc(F)cc2)c2ccncc21` (stereo not drawn), in the assay on dsDNA, the result was inactive. The ΔTm in the assay on Quadruplex DNA [1] was found to be 0.4 °C; in the assay on Quadruplex DNA [2] it was 1.1 °C.
Consider `CC(C)(N)C(=O)NC1CCN(C(=O)Cn2ccc3ccncc32)CC1`, for which the outcome in the assay on dsDNA was inactive. In addition, the ΔTm is 0.6 °C in the assay on Quadruplex DNA [1] and 0.1 °C with Quadruplex DNA [2].

Usually ΔTm stands for the change in melting temperature against a reference sample. A word on the IC50: it is the concentration at which inhibition is half-maximal. A word on the Kd: it is the equilibrium constant for the complex coming apart. Higher therefore signals weaker binding.

The values are drawn from ChEMBL document CHEMBL4196163, “In Silico Identification of Piperidinyl-amine Derivatives as Novel Dual Binders of Oncogene c-myc/c-Kit G-quadruplexes” (ACS Med Chem Lett, 2018).
